Screening data deposited in PubChem by several laboratories.
An excerpt weighted towards active compounds, which were near 2.8% of everything screened.
Mdm2 ligase inh = MDM2-luciferase reporter signal enhancers, primary screen, MDM2 E3 ligase inhibitor project, cell-based, luminescence, 1536-well; cell-based MDM2 ubiquitination luciferase reporter, 2 h; 0 = plate control, 100 = twice control, blank-subtracted; signal enhancement, % at 5 µM; actives 0.11% (n = 210,000);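 active means signal enhancement of 30% or more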;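 further: luminescence tracks abundance of the self-degrading MDM2-luciferase fusion protein; higher signal means inhibition of MDM2 E3 ligase activity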
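Material: Stable MDM2–luciferase fusion reporter cells | Amount: 2000 cells seeded into each well | Dosing: One concentration, 5 µM, with 0.2% DMSO | Incubation: 4 h cell settling then 2 h compound exposure, 37 °C | Measured by: Luciferase luminescence | Read-out basis: % enhancement relative to plate controls after blank subtraction | Benchmarks: Control and blank well means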
NPY2 pot ag = NPY-Y2 potentiators or agonists, primary screen, cell-based. Neuropeptide Y receptor type 2 (Homo sapiens), P49146. cells expressing NPY-Y2, potentiator/agonist read-out. activation, % at 3.6 µM. actives 0.45% (n = 220,000); in the data active means activation above about 27%;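 further: cells stimulated with NPY near EC25 plus isoproterenol at EC100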
Target sequence (P49146 whole entry, looked up): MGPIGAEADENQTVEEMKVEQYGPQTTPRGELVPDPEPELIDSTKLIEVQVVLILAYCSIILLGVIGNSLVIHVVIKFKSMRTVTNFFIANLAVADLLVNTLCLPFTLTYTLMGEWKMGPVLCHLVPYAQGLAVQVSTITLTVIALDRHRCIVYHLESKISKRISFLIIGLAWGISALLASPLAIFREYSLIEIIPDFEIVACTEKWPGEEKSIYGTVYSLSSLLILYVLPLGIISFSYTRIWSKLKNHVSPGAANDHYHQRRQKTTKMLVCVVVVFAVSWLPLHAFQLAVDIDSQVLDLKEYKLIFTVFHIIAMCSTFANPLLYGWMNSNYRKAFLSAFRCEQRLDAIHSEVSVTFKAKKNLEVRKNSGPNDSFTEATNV
Measles CPE = compounds protecting cells from measles virus cytopathic effect, primary screen, measles RdRp inhibitor project, single point, MLSMR library, absorbance | Measles virus-infected cells, CPE protection | protection (pct of control), % at 4 µM | actives 1.5% (n = 140,000); in the data active means protection mostly above about 24%, no sharp cut-off; inactive means mostly below about 26%
NPY-Y1 antag = NPY-Y1 receptor antagonists, primary screen, cell-based; Neuropeptide Y receptor type 1 (Homo sapiens), P25929; HEK293-CNG Y1 cells, membrane potential fluorescence; NPY at EC95, then isoproterenol; inhibition, % at 3.6 µM; actives 1% (n = 200,000); AID 1040, 2008;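 active means inhibition above the campaign mean inhibition of all tested compounds plus 3 SD, cut at about 20% in these data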
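Material: Y1- and CNG-channel-expressing HEK293 cells / Probe or stimulus: NPY 25 nM then isoproterenol 1 µM plus Ro 20-1724 25 µM / Doses: 3.6 µM single dose, DMSO 0.4% / Schedule: compound incubation 1 h at room temperature, readout 45 min post-stimulation / Signal: membrane potential fluorescence / Benchmarks: isoproterenol-only wells as full block versus NPY-plus-isoproterenol wells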
NPY-Y1 PAM-ag = NPY-Y1 receptor potentiators or agonists, primary screen, cell-based | NPY-Y1 expressing cells, potentiator/agonist activation | activation, % at 3.6 µM | actives 0.37% (n = 220,000); in the data active means activation above about 33%, passing the limit was not always enough;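 further: cells stimulated with NPY at EC10 then isoproterenol at EC100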
NPY Y2 blocker = NPY-Y2 receptor antagonists, primary screen, cell-based; Neuropeptide Y receptor type 2 (Homo sapiens), P49146; actives 0.99% (n = 140,000); NPY-Y2 expressing cells, antagonist mode; inhibition, % at 2.7 µM; AID 793, 2007
NPY-Y1 ant conf = NPY-Y1 receptor antagonists, retest of hits, confirmation, HEK293-CNG cells, membrane potential fluorescence, triplicate; shares compounds with NPY-Y1 antag; cAMP; NPY challenge against isoproterenol-raised cAMP; inhibition, % at 3.6 µM; actives 21% (n = 1,200); in the data active means inhibition above about 20%
NPY2 antag ctr = NPY-Y2 receptor antagonists, selectivity check, confirmation, counter-screen for NPY-Y1 antagonist project, HEK293-CNG cells, membrane potential fluorescence, triplicate. actives 28% (n = 1,200). AID 1255, 2008. inhibition, % at 3.6 µM. shares compounds with NPY-Y1 antag. antagonism; cells given NPY, then isoproterenol
Of the large screens only hits and unclear results are named; the others gave an inactive call (follow-up assays come after a bar, where shown). Unless noted, no stated cut-off is given here; in the data, active means inhibition above about 17%; inactive means the rest.

O=C(COc1ccc(Cl)cc1)Nc1nnc(C2=COCCO2)o1	NPY-Y1 antag 22 (no result: Measles CPE, NPY Y2 blocker) | NPY-Y1 ant conf inactive | NPY2 antag ctr inactive
CCOC(=O)Cn1c(-c2ccccc2)nc2ccccc2c1=O	none
CC(C)CCN1CCN(Cc2nc3c(s2)CCCC3)CC1CCO (stereo unspecified)	none (no result: Measles CPE, NPY Y2 blocker)
CCSc1nc(C2CC2)cc(-c2cccs2)c1C#N	NPY-Y1 antag 22 | NPY-Y1 ant conf inactive | NPY2 antag ctr inactive
Cc1ccc(Cc2cnc(NC(=O)/C(C#N)=C/c3ccc(-c4ccccc4[N+](=O)[O-])o3)s2)cc1	NPY-Y1 antag 27.4 | NPY-Y1 ant conf 50.0 | NPY2 antag ctr 46.3
CCN=c1scc(-c2ccc(F)cc2)n1/N=C/c1ccccn1	none (no result: Measles CPE, NPY Y2 blocker)
COc1ccc(C(=O)n2c(-c3ccco3)nc3ccccc32)cc1	NPY-Y1 antag 22.6 | NPY-Y1 ant conf inactive | NPY2 antag ctr inactive
COc1ccc(C(=O)C2CCCN(Cc3cccn3-c3ccccn3)C2)c(OC)c1 (stereo unspecified)	NPY-Y1 antag 27 (no result: Measles CPE, NPY Y2 blocker) | NPY-Y1 ant conf 21 | NPY2 antag ctr 18
CCCCN(C)C(=O)Cc1c(OC)ccc2cc(Br)ccc12	NPY-Y1 antag 21.1 | NPY-Y1 ant conf inactive | NPY2 antag ctr inactive
COc1ccc(N(C)S(=O)(=O)c2cccc(C(=O)NCC3CCCCC3)c2)cc1	NPY-Y1 antag 26 (no result: Measles CPE, NPY Y2 blocker) | NPY-Y1 ant conf 21 | NPY2 antag ctr inactive
CCOc1ccc2cc(/C=C/C(=O)c3ccco3)c(Cl)nc2c1	none (no result: Mdm2 ligase inh)
COC(=O)C1=CN(C2CC2)C=C(C(=O)OC)C1c1ccc(C(=O)OC)cc1	none
COc1cc(C2C(C#N)=C(N)Oc3cc4c(cc32)OCO4)cc(OC)c1OC (stereo unspecified)	NPY-Y1 antag 22.0 (no result: Measles CPE, NPY Y2 blocker) | NPY-Y1 ant conf inactive | NPY2 antag ctr inactive
CCOC(=O)c1cnn(-c2nc(OCC)cc(OCC)n2)c1C	none
COc1ccc(C=O)cc1Oc1nc(Cl)ncc1F	none (no result: Measles CPE, NPY Y2 blocker)
Cn1c(COc2nnc(-c3ccc(Cl)cc3)c3ccccc23)nc2ccccc21	NPY-Y1 antag 39 | NPY-Y1 ant conf inactive | NPY2 antag ctr inactive
COc1ccc(OC)c(CCNC(=O)CS(=O)(=O)Cc2nc(-c3ccccc3C)oc2C)c1	NPY-Y1 antag 21 | NPY-Y1 ant conf inactive | NPY2 antag ctr inactive
COc1ccc(-c2nnc(OCc3nc4ccccc4n3C)c3ccccc23)cc1	none (no result: Mdm2 ligase inh)
CCC(C)(C)n1nnnc1C(c1cccnc1)N1CCN(c2cccc(C(F)(F)F)c2)CC1 (stereo unspecified)	NPY-Y1 antag 25 | NPY-Y1 ant conf inactive | NPY2 antag ctr inactive
CCN(CC)S(=O)(=O)c1cccc(-c2nnc(SCCOc3ccccc3)o2)c1	NPY-Y1 antag 24 | NPY-Y1 ant conf inactive | NPY2 antag ctr inactive
COC(=O)c1ccc(CN2CCC(CO)(Cc3ccccc3Cl)CC2)cc1	none (no result: Measles CPE, NPY Y2 blocker)
O=C(CSc1ccc(-c2cccs2)nn1)Nc1ccccc1	none (no result: Measles CPE, NPY Y2 blocker)
O=C(CN1C2=NCCN2c2ccccc21)c1ccc(Br)s1	none
COc1ccc(N(C)S(=O)(=O)c2cccc(C(=O)NC3CCCC3)c2)cc1	none (no result: Measles CPE, NPY Y2 blocker)
COc1cccc(CN2CCN(Cc3cccn3-c3cccnc3)CC2CCO)c1 (stereo unspecified)	none (no result: Measles CPE, NPY Y2 blocker)
C=CCn1c(SCC(=O)c2cc(C)n(C(C)COC)c2C)nc2sc(C)c(C)c2c1=O (stereo unspecified)	none
CCCCCCC(C)OC(=O)c1ccccc1C(=O)O (stereo unspecified)	none (no result: Measles CPE, NPY-Y1 antag, NPY Y2 blocker)
